Results taken from ChEMBL document CHEMBL4823269, “Acyclic nucleoside phosphonates with 2-aminothiazole base as inhibitors of bacterial and mammalian adenylate cyclases” (Eur J Med Chem, 2021).

Key:
[1] = Inhibition of Bordetella pertussis ACT by cell free assay
How it was run: (§1)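 Run cell-free on the bacterial enzyme, with the phosphono diphosphate forms (nucleoside triphosphate analogues) added directly rather than the bisamide prodrugs; an IC50 was obtained.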

[2] = Inhibition of Bordetella pertussis ACT exposed to mouse J774.A1 cells assessed as inhibition of ACT-induced cAMP accumulation cells pretreated for 5 hrs measured after 30 mins followed by enzyme addition by immunoassay; format: cell-based
J774.A1 = test: Cytotoxicity against mouse J774.A1 cells assessed as reduction in cell viability at 10 uM measured after 5 hrs by Cell TiterGlo Luminescent assay relative to control; format: cell-based; details: j774.a1, 5 h
[3] = target: T1, Calmodulin-sensitive adenylate cyclase (Bacillus anthracis, UniProt P40136); test: Inhibition of Bacillus anthracis edema factor by cell free assay; how it was run: as §1
T1 sequence (P40136 whole entry): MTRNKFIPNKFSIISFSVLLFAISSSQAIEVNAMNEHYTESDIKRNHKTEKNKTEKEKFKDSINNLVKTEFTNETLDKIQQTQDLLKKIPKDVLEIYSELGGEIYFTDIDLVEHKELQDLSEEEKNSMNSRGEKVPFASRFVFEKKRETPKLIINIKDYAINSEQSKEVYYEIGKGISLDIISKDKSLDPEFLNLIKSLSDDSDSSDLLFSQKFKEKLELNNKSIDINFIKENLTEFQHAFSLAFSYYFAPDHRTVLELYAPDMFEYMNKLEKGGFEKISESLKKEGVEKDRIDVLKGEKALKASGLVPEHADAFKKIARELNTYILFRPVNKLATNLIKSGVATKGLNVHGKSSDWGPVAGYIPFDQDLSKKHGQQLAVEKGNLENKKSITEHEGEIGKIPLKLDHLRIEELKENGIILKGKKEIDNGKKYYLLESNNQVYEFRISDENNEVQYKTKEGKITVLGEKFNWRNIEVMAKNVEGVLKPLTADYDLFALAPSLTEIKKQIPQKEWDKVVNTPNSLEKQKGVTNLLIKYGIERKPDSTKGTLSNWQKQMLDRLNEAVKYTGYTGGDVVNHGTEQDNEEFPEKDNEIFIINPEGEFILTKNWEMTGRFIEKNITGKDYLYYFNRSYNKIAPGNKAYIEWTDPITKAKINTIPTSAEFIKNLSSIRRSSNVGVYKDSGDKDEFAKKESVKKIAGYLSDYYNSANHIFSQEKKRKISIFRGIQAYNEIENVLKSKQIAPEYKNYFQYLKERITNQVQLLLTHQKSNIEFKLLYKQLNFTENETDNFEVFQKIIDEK

| Compound | IC50 [1] [nM] | IC50 [2] [nM] | Activity (J774.A1) [%] | IC50 [3] [nM] |
| --- | --- | --- | --- | --- |
| Nc1nc(CCOCP(=O)(O)OP(=O)(O)OP(=O)(O)O)c(-c2cccc(F)c2)s1 | 313 | – | – | – |
| COc1cc(OC)cc(-c2sc(N)nc2CCOCP(=O)(N[C@@H](Cc2ccccc2)C(=O)OC(C)C)N[C@@H](Cc2ccccc2)C(=O)OC(C)C)c1 | – | 1430 | 86 | – |
| CC(C)OC(=O)[C@H](Cc1ccccc1)NP(=O)(COCCc1nc(N)sc1-c1cccc(OCc2ccccc2)c1)N[C@@H](Cc1ccccc1)C(=O)OC(C)C | – | – | 72 | – |
| CC(C)OC(=O)[C@H](Cc1ccccc1)NP(=O)(COCCn1cnc2c(N)ncnc21)N[C@@H](Cc1ccccc1)C(=O)OC(C)C | – | 150 | 93 | – |
| Nc1nc(CCOCP(=O)(O)OP(=O)(O)OP(=O)(O)O)c(-c2cccc(OCc3ccccc3)c2)s1 | 192 | – | – | – |
| CC(C)Cc1sc(N)nc1-c1ccc(P(=O)(O)N[C@@H](Cc2ccccc2)C(=O)OC(C)C)o1 | – | 14200 | 86 | – |
| CNC(=O)c1cccc(-c2sc(N)nc2CCOCP(=O)(N[C@@H](Cc2ccccc2)C(=O)OC(C)C)N[C@@H](Cc2ccccc2)C(=O)OC(C)C)c1 | – | 8450 | 106 | – |
| CC(C)OC(=O)[C@H](Cc1ccccc1)NP(=O)(COCCc1nc(N)sc1-c1cccc(F)c1)N[C@@H](Cc1ccccc1)C(=O)OC(C)C | – | – | 99 | – |
| CCCCOc1cccc(-c2sc(N)nc2CCOCP(=O)(N[C@@H](Cc2ccccc2)C(=O)OC(C)C)N[C@@H](Cc2ccccc2)C(=O)OC(C)C)c1 | – | – | 35 | – |
| CC(C)Oc1ccc(-c2sc(N)nc2CCOCP(=O)(O)OP(=O)(O)OP(=O)(O)O)cc1 | 185 | – | – | – |
| CC(C)OC(=O)[C@H](Cc1ccccc1)NP(=O)(COCCc1nc(N)sc1-c1cccnc1)N[C@@H](Cc1ccccc1)C(=O)OC(C)C | – | 2620 | 99 | – |
| CC(C)OC(=O)[C@H](Cc1ccccc1)NP(=O)(COCc1csc(N)n1)N[C@@H](Cc1ccccc1)C(=O)OC(C)C | – | > 10000 | 83 | – |
| Nc1nc(CCOCP(=O)(O)OP(=O)(O)OP(=O)(O)O)c(-c2ccccc2OCc2ccccc2)s1 | 184 | – | – | 7810 |
| COc1ccc(-c2sc(N)nc2CCOCP(=O)(N[C@@H](Cc2ccccc2)C(=O)OC(C)C)N[C@@H](Cc2ccccc2)C(=O)OC(C)C)c(C)c1 | – | 1160 | 57 | – |
| CC(C)OC(=O)[C@H](Cc1ccccc1)NP(=O)(COCCc1nc(N)sc1-c1ccc(OC(C)C)cc1)N[C@@H](Cc1ccccc1)C(=O)OC(C)C | – | – | 81 | – |
| CNS(=O)(=O)c1ccc(-c2sc(N)nc2CCOCP(=O)(N[C@@H](Cc2ccccc2)C(=O)OC(C)C)N[C@@H](Cc2ccccc2)C(=O)OC(C)C)cc1 | – | > 10000 | 94 | – |
| CC(C)OC(=O)[C@H](Cc1ccccc1)NP(=O)(COCc1nc(N)sc1-c1ccccc1)N[C@@H](Cc1ccccc1)C(=O)OC(C)C | – | 4680 | 54 | – |
| CC(C)OC(=O)[C@H](Cc1ccccc1)NP(=O)(COCCc1nc(N)sc1-c1cccc(OC(C)C)c1)N[C@@H](Cc1ccccc1)C(=O)OC(C)C | – | 1720 | 44 | – |
| CNC(=O)c1ccc(-c2sc(N)nc2CCOCP(=O)(O)OP(=O)(O)OP(=O)(O)O)cc1 | 37.4 | – | – | – |
| CC(C)Cc1sc(N)nc1-c1ccc(P(=O)(NC(Cc2ccccc2)C(=O)OC(C)C)N[C@@H](Cc2ccccc2)C(=O)OC(C)C)o1 (stereo not given in full) | – | 2120 | 88 | – |
| CNC(=O)c1ccc(-c2sc(N)nc2CCOCP(=O)(N[C@@H](Cc2ccccc2)C(=O)OC(C)C)N[C@@H](Cc2ccccc2)C(=O)OC(C)C)cc1 | – | – | 99 | – |
| CC(C)Cc1sc(N)nc1-c1ccc(P(=O)(O)OP(=O)(O)OP(=O)(O)O)o1 | 16000 | – | – | 5060 |
| CNS(=O)(=O)c1cccc(-c2sc(N)nc2CCOCP(=O)(N[C@@H](Cc2ccccc2)C(=O)OC(C)C)N[C@@H](Cc2ccccc2)C(=O)OC(C)C)c1 | – | – | 99 | – |
| Nc1ncnc2c1ncn2CCOCP(=O)(O)OP(=O)(O)OP(=O)(O)O [ADEFOVIR DIPHOSPHATE] | 17.8 | – | – | 36 |
| CC(C)OC(=O)[C@H](Cc1ccccc1)NP(=O)(COCCc1csc(N)n1)N[C@@H](Cc1ccccc1)C(=O)OC(C)C | – | > 10000 | 72 | – |
| CC(C)OC(=O)[C@H](Cc1ccccc1)NP(=O)(COCCc1nc(N)sc1-c1ccccc1OCc1ccccc1)N[C@@H](Cc1ccccc1)C(=O)OC(C)C | – | > 10000 | 115 | – |
| CC(C)OC(=O)[C@H](Cc1ccccc1)NP(=O)(COCCc1nc(N)sc1-c1ccccc1)N[C@@H](Cc1ccccc1)C(=O)OC(C)C | – | – | 112 | – |
| CC(C)OC(=O)[C@H](Cc1ccccc1)NP(=O)(COCCc1nc(N)sc1Sc1ccccc1)N[C@@H](Cc1ccccc1)C(=O)OC(C)C | – | 930 | 36 | – |
